From ChEMBL document CHEMBL2321737, “Selective inhibition of glycosyltransferases by bivalent imidazolium salts” (Bioorg Med Chem, 2013)

Molecular target: Glycoprotein-N-acetylgalactosamine 3-beta-galactosyltransferase 1 (Homo sapiens) (UniProt Q9NS00)
Test: Inhibition of human C1GalT Gal-transferase using GalNAcalpha-Bn as substrate at 0.5 mM after 1 hr in presence of phosphatidylcholine

Glycoprotein-N-acetylgalactosamine 3-beta-galactosyltransferase 1 (Homo sapiens), sequence (Q9NS00 whole entry): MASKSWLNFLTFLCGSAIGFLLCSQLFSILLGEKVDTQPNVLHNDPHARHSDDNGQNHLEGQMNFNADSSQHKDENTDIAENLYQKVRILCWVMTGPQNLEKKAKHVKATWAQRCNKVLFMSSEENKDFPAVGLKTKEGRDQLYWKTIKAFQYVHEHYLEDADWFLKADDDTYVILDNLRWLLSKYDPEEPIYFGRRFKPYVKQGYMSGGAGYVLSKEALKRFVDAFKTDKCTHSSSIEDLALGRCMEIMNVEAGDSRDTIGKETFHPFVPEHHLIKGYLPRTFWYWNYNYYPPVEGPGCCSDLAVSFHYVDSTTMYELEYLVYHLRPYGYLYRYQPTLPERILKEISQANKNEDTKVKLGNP

Structure (SMILES)	inhibition
C[n+]1ccn(CCCCCCCCCCCCCCCCCCCCCCn2cc[n+](C)c2)c1	< 1%

Molecular target: T1, Beta-1,4-galactosyltransferase 1 (Bos taurus) (UniProt P08037)
T1 sequence (whole entry): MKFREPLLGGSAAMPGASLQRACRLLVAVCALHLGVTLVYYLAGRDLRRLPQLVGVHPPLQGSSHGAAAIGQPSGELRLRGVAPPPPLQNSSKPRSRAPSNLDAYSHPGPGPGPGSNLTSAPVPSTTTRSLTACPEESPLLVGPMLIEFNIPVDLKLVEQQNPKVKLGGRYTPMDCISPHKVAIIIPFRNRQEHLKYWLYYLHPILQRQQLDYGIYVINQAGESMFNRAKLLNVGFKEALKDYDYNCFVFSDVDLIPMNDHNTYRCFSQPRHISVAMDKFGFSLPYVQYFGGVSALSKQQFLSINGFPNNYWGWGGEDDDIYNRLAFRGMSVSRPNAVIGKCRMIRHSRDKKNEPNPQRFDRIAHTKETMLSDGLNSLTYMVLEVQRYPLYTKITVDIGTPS
Test: Inhibition of bovine milk beta4-GalT1 using GlcNAcbeta-Bn as substrate at 0.5 mM after 1 hr relative to control
In short: (§1)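 Single point at 0.5 mM bis-imidazolium salt, 10% ethanol. Acceptor 0.5 mM GlcNAcβ-Bn, donor 0.5 mM UDP-Gal. […] Enzyme: 0.34 µg His-tagged human β4-GalT1 from BL21, or bovine milk β4-GalT1. Mean ± SD of replicates.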

Structure (SMILES)	inhibition
C[n+]1ccn(CCCCCCCCCCCCCCCCCCCCCCn2cc[n+](C)c2)c1	78%

Molecular target: T2, Alpha-1,6-mannosyl-glycoprotein 2-beta-N-acetylglucosaminyltransferase (Homo sapiens) (UniProt Q10469)
T2 sequence (whole entry): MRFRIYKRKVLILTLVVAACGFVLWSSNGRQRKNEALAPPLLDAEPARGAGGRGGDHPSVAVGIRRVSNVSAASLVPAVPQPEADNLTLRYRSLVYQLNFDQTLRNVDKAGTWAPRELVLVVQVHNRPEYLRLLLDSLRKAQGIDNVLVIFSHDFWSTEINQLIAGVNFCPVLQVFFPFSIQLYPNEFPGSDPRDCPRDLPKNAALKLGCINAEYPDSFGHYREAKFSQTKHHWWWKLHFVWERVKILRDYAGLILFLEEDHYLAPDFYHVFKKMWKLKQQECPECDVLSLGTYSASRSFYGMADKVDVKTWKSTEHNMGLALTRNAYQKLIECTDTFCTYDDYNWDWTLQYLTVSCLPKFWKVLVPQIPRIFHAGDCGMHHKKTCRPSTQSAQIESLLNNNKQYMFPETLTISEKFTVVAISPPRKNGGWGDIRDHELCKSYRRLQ
Test: Inhibition of human GNT2 […] using GnMan3-octyl as substrate at 0.5 mM after 1 hr in presence of phosphatidylcholine

Structure (SMILES)	inhibition
C[n+]1ccn(CCCCCCCCCCCCCCCCCCCCCCn2cc[n+](C)c2)c1	< 1%

Organism: Bos taurus
Test: Inhibition of bovine polypeptide GalNAcT1 using AQPTPPP as substrate at 0.5 mM after 1 hr relative to control

Structure (SMILES)	inhibition
C[n+]1ccn(CCCCCCCCCCCCCCCCCCCCCCn2cc[n+](C)c2)c1	100%

Molecular target: T3, Beta-1,3-galactosyltransferase 5 (Homo sapiens) (UniProt Q9Y2C3)
T3 sequence (whole entry): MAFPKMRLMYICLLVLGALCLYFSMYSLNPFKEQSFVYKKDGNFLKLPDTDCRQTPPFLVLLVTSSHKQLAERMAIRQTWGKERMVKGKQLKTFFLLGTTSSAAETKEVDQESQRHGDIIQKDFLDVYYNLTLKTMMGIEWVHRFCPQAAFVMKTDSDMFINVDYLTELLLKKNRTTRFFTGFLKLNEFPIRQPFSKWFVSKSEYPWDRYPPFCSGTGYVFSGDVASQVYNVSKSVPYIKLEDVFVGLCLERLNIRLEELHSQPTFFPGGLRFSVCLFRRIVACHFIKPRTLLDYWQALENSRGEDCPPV
Test: Inhibition of human recombinant soluble His-tagged beta3-GalT5 expressed in insect cells using GlcNAcbeta-Bn as substrate at 0.5 mM after 1 hr relative to control
In short: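 Soluble His-tagged human β3-GalT5 expressed in insect cells and purified, 0.37 µg. Acceptor 0.5 mM GlcNAcβ-Bn, donor 0.5 mM UDP-Gal, inhibitor 0.5 mM bis-imidazolium salt in 10% ethanol. 1 h at 37 °C. Product isolated on AG1-X8 resin and counted by scintillation. % inhibition versus no-inhibitor control; blanks lacked acceptor. Mean ± SD of replicates.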

Structure (SMILES)	inhibition
c1cn(CCCCCCCCCCn2ccnc2)cn1	< 1%
C[n+]1ccn(CCCCCCCCCCCCCCn2cc[n+](C)c2)c1	< 1%
c1cn(CCCCCCCCCCCCCCCn2ccnc2)cn1	< 1%
C[n+]1ccn(CCCCCCn2cc[n+](C)c2)c1	< 1%
C[n+]1ccn(CCCCn2cc[n+](C)c2)c1	< 1%
C[n+]1ccn(CCCCCCCCCCCCCn2cc[n+](C)c2)c1	< 1%
c1cn(CCCCCCCCCCCCCCCCn2ccnc2)cn1	< 1%
c1cn(CCCCCCCCCCCCCCn2ccnc2)cn1	< 1%
C[n+]1ccn(CCCCCCCCCCCCCCCCCCCCCCn2cc[n+](C)c2)c1	95%
c1cn(CCCCCCn2ccnc2)cn1	< 1%
c1cn(CCCCn2ccnc2)cn1	< 1%
C[n+]1ccn(CCCCCCCCCCCn2cc[n+](C)c2)c1	< 1%
c1cn(CCCCCCCCCCCCCCCCCCCCn2ccnc2)cn1	< 1%
C[n+]1ccn(CCCCCCCCCCCCn2cc[n+](C)c2)c1	< 1%
C[n+]1ccn(CCCCCCCCCCn2cc[n+](C)c2)c1	< 1%
c1cn(CCCCCCCCCCCCn2ccnc2)cn1	< 1%
C[n+]1ccn(CCCCCCCCn2cc[n+](C)c2)c1	< 1%
C[n+]1ccn(CCCCCCCCCCCCCCCCCCn2cc[n+](C)c2)c1	< 5%
C[n+]1ccn(CCCCCCCCCCCCCCCCn2cc[n+](C)c2)c1	< 1%
C[n+]1ccn(CCCCCCCCCCCCCCCn2cc[n+](C)c2)c1	< 1%
c1cn(CCCCCCCCn2ccnc2)cn1	< 1%
c1cn(CCCCCCCCCCCCCn2ccnc2)cn1	< 1%
c1cn(CCCCCCCCCCCn2ccnc2)cn1	< 1%
c1cn(CCCCCCCCCCCCCCCCCCn2ccnc2)cn1	< 1%

Molecular target: T4, Acetylgalactosaminyl-O-glycosyl-glycoprotein beta-1,3-N-acetylglucosaminyltransferase (Homo sapiens) (UniProt Q6ZMB0)
T4 sequence (whole entry): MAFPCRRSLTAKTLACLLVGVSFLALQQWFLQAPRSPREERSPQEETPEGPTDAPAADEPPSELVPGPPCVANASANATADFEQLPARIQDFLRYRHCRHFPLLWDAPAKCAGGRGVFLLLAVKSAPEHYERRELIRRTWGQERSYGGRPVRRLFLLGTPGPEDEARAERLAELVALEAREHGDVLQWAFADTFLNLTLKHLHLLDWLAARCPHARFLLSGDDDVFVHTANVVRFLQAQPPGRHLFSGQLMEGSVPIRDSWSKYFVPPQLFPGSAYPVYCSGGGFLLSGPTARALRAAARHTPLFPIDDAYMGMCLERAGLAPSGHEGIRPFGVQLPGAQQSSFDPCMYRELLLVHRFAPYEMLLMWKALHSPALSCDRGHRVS
Test: Inhibition of human B3GnT6 using GalNAcalpha-Bn as substrate at 0.5 mM after 1 hr in presence of phosphatidylcholine

Structure (SMILES)	inhibition
C[n+]1ccn(CCCCCCCCCCCCCCCCCCCCCCn2cc[n+](C)c2)c1	78%

Molecular target: T5, Beta-1,4-galactosyltransferase 1 (Homo sapiens) (UniProt P15291)
T5 sequence (whole entry): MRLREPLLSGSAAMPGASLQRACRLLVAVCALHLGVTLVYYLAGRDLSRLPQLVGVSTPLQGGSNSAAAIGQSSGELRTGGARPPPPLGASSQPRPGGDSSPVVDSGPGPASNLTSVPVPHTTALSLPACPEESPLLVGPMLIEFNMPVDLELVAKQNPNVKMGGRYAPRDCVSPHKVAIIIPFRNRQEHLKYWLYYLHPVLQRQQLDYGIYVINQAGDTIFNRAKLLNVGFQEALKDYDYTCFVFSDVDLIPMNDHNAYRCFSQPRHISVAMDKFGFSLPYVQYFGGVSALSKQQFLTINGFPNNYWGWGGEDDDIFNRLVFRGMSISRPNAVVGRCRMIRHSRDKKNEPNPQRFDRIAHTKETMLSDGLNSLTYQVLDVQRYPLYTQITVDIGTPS
Test: Inhibition of human recombinant soluble His-tagged beta4-GalT1 expressed in Escherichia coli BL21 using GlcNAcbeta-Bn as substrate at 0.5 mM after 1 hr relative to control
In short: as §1

Structure (SMILES)	inhibition
c1cn(CCCCCCCCCCn2ccnc2)cn1	< 1%
C[n+]1ccn(CCCCCCCCCCCCCCn2cc[n+](C)c2)c1	< 1%
c1cn(CCCCCCCCCCCCCCCn2ccnc2)cn1	< 1%
C[n+]1ccn(CCCCCCn2cc[n+](C)c2)c1	< 1%
C[n+]1ccn(CCCCn2cc[n+](C)c2)c1	< 1%
C[n+]1ccn(CCCCCCCCCCCCCn2cc[n+](C)c2)c1	< 1%
c1cn(CCCCCCCCCCCCCCCCn2ccnc2)cn1	< 1%
c1cn(CCCCCCCCCCCCCCn2ccnc2)cn1	< 1%
C[n+]1ccn(CCCCCCCCCCCCCCCCCCCCCCn2cc[n+](C)c2)c1	78%
c1cn(CCCCCCn2ccnc2)cn1	< 1%
c1cn(CCCCn2ccnc2)cn1	< 1%
C[n+]1ccn(CCCCCCCCCCCn2cc[n+](C)c2)c1	< 1%
c1cn(CCCCCCCCCCCCCCCCCCCCn2ccnc2)cn1	< 1%
C[n+]1ccn(CCCCCCCCCCCCn2cc[n+](C)c2)c1	< 1%
C[n+]1ccn(CCCCCCCCCCn2cc[n+](C)c2)c1	< 1%
c1cn(CCCCCCCCCCCCn2ccnc2)cn1	< 1%
C[n+]1ccn(CCCCCCCCn2cc[n+](C)c2)c1	< 1%
C[n+]1ccn(CCCCCCCCCCCCCCCCCCn2cc[n+](C)c2)c1	< 1%
C[n+]1ccn(CCCCCCCCCCCCCCCCn2cc[n+](C)c2)c1	< 1%
C[n+]1ccn(CCCCCCCCCCCCCCCn2cc[n+](C)c2)c1	< 1%
c1cn(CCCCCCCCn2ccnc2)cn1	< 1%
c1cn(CCCCCCCCCCCCCn2ccnc2)cn1	< 1%
c1cn(CCCCCCCCCCCn2ccnc2)cn1	< 1%
c1cn(CCCCCCCCCCCCCCCCCCn2ccnc2)cn1	< 1%

Molecular target: T6, Beta-1,3-galactosyl-O-glycosyl-glycoprotein beta-1,6-N-acetylglucosaminyltransferase (Homo sapiens) (UniProt Q02742)
T6 sequence (whole entry): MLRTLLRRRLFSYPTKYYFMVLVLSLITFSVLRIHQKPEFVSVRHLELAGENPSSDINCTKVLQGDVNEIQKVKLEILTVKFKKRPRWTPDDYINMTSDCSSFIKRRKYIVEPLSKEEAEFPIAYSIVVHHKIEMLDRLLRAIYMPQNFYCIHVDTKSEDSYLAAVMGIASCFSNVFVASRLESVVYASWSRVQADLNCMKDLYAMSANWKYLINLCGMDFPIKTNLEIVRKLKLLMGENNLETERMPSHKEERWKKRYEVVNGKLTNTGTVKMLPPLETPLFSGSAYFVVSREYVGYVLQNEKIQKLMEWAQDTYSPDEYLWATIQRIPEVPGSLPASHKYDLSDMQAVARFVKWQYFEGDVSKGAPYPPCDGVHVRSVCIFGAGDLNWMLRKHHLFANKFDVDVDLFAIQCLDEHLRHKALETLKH
Test: Inhibition of human C2GnT1 using Galbeta3GalNAcalpha-Bn as substrate at 0.5 mM after 1 hr in presence of phosphatidylcholine

Structure (SMILES)	inhibition
C[n+]1ccn(CCCCCCCCCCCCCCCCCCCCCCn2cc[n+](C)c2)c1	100%

Molecular target: Beta-1,3-galactosyltransferase 5 (Homo sapiens) (UniProt Q9Y2C3)
Test: Inhibition of human recombinant soluble His-tagged beta3-GalT5 expressed in insect cells using GlcNAcbeta-Bn as substrate after 1 hr

Structure (SMILES)	IC50
C[n+]1ccn(CCCCCCCCCCCCCCCCCCCCCCn2cc[n+](C)c2)c1	400 µM
C[n+]1ccn(CCCCCCCCCCCCCCCCCCCCn2cc[n+](C)c2)c1 [listing 1 of 2 here]	420 µM
C[n+]1ccn(CCCCCCCCCCCCCCCCCCCCn2cc[n+](C)c2)c1 [listing 2 of 2 here]	440 µM

Molecular target: T7, Beta-1,4-galactosyltransferase 1 (Homo sapiens, UniProt P15291)
T7 sequence (P15291 whole entry): T5 sequence (whole entry)
Test: Inhibition of human recombinant soluble His-tagged beta4-GalT1 expressed in Escherichia coli BL21 using GlcNAcbeta-Bn as substrate after 1 hr relative to control
In short: (§2)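 Dose-response series of bis-imidazolium salt in 10% ethanol, 0.5 mM GlcNAcβ-Bn acceptor, 0.5 mM UDP-Gal donor. 1 h at 37 °C. Product isolated on AG1-X8 anion-exchange resin (chloride form) with water elution, then scintillation counting. Controls lacked acceptor or inhibitor. IC50 fitted from inhibition curves. Enzyme source: bovine milk β4-GalT1 or bacterially expressed, purified human β4-GalT1.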

Structure (SMILES)	IC50
C[n+]1ccn(CCCCCCCCCCCCCCCCCCCCn2cc[n+](C)c2)c1 [listing 2 of 2 here]	1960 µM

Organism: Homo sapiens
Test: Inhibition of human C2GnT2 using Galbeta3GalNAcalpha-Bn as substrate at 0.5 mM after 1 hr in presence of phosphatidylcholine

Structure (SMILES)	inhibition
C[n+]1ccn(CCCCCCCCCCCCCCCCCCCCCCn2cc[n+](C)c2)c1	< 1%

Molecular target: T8, Beta-1,4-galactosyltransferase 1 (Bos taurus, UniProt P08037)
T8 sequence (P08037 whole entry): T1 sequence (whole entry)
Test: Inhibition of bovine milk beta4-GalT1 using GlcNAcbeta-Bn as substrate after 1 hr relative to control
In short: as §2

Structure (SMILES)	IC50
C[n+]1ccn(CCCCCCCCCCCCCCCCCCCCn2cc[n+](C)c2)c1 [listing 2 of 2 here]	730 µM

Organism: Homo sapiens
Test: Inhibition of human C2GnT2 using GlcNAcbeta3GalNAcalpha-pnp as substrate at 0.5 mM after 1 hr in presence of phosphatidylcholine

Structure (SMILES)	inhibition
C[n+]1ccn(CCCCCCCCCCCCCCCCCCCCCCn2cc[n+](C)c2)c1	< 1%
